Reference: the RNAGym collection of RNA variant scans (doi:10.1126/science.aae0568)
Variants at the floor of the assay were thinned out.

B1: tRNA (parent)
chain: GUUCCGUUGGCGUAAUGGUAACGCGUCUCCCUCCUAAGGAGAAGACUGCGGGUUCGAGUCCCGUACGGAACG

Variants of: B1
Experiment: yeast fitness relative to wild type (ratio to wild type); higher = fitter; tRNA-Arg(CCU), competitive growth, 37 C, YPD
Method in brief: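 For this measurement, the tRNA-Arg(CCU) gene was varied by chemical synthesis at a 3% per-site mutation rate across 69 sites, and each variant was placed at the native genomic locus in Saccharomyces cerevisiae. The pooled strains went through a 24-hour competition in YPD at 37°C in six parallel replicates, with amplicons from start and end populations read by 100-nucleotide paired-end sequencing. Darwinian fitness relative to wild type followed from the change in each genotype's frequency. Genotypes needed ≥ 100 starting reads, and estimates < 0.5 were set to 0.5.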

Q: For GUUCCGUUGGCGUAGUGGUAACGCGUAUCCCUCCUAAGGAGAGGACUGCGGGUUCGAGUCCCGUACGGAACG, which yeast fitness is on record?
A: ≤ 0.5

Q: For GUUCCGUUGGCGUAGUGGUAACGCGUUUCCCUCCUAAGGAGAAGACUGCGGGUUCGACUCCCGUACGGAACG, which yeast fitness is on record?
A: 0.717

Q: Which yeast fitness does the source give for GUUCCGUUGGCGUAGUGGUAACGCGUAUCCCUCCUAAGGAGAAGACUGCGGGUUCGAGUGCCGUACGGAACG here?
A: ≤ 0.5

Q: Which yeast fitness does the source give for GUUCCGUUGGCGUAGUGGUAACGCGUCUACCUCCUGAGAAGAAGACUGCGGGUUCGAGUCCCGUACGGAACG here?
A: ≤ 0.5

Q: Which yeast fitness does the source give for GUUCCGUUGGCGUAGUGGUAACGCGUCUGCCUGCUAAGGAGAAGACUGCGGGUUCGAGUCCCGUACGGAACG here?
A: ≤ 0.5

Q: For GUUCCGUUGGCGUAGUGGUAACGCGUCUCCCUCGUAAGGAGAAGACUGCGGGUUCGAGUCCCGUACGGAACG, which yeast fitness is on record?
A: 0.636

Q: With GUUCCGUUGGCGUAGUGGUAACGCGUCUCACUCCUAAGGAGAAGACUGCGGGUUCGAGUCCAGUACGGAACG as the variant, how does the yeast fitness read?
A: ≤ 0.5

Q: With GUUCCGUUGGCGUAGUGGUAACGCGUCUCCCUGCUAAGGAGAAGACUGCGGGUUCGAGUCCCGUACGGAACG as the variant, how does the yeast fitness read?
A: 0.732

Q: With GUUCCGUUGGCGUAGUGGUAACGCGUCUCCUUCCUAAGGAGAAGACUGCGGGUUCGAAUCCCGUACGGAACG as the variant, how does the yeast fitness read?
A: 1.03

Q: Which yeast fitness does the source give for GUUCCGUUGGCGUAGUGGUAACGCGUCUCCGUCCCAAGGAGACGACUGCGGGUUCGAGUCCCGUACGGAACG here?
A: 0.586

Q: With GUUCCGUUGGCGUAGUGGUAACGCGUCUCCCUCGUAUGGAGAAGACUGGGGGUUCGAGUCCCGUACGGAACG as the variant, how does the yeast fitness read?
A: ≤ 0.5

Q: Which yeast fitness does the source give for GUUCCGUUGGCGUAGUGGUAACGCGUUCCCCUCCUAAGGAGAAGACUGCGGGUUCGAGUCCCGUACGGAACG here?
A: 0.731

Q: With GUUCCGUUGGCGUAGUGGUAACGCGUCUCGCUCCUAAGGAGAUGACUGCGGGUUCGAGUCCAGUACGGAACG as the variant, how does the yeast fitness read?
A: 0.611

Q: For GUUCCGUUGGCGUAGUGGUAACGCGUCUCCAUCCUAAGGACAAGACUGCGGGUUCAACUCCCGUACGGAACG, which yeast fitness is on record?
A: ≤ 0.5

Q: Which yeast fitness does the source give for GUUCCGUUGGCGUAGUGGUAACGCGUCUCCGUCCCAUGGAGAAGACUGCGGGUUCGUGUCCCGUACGGAACG here?
A: ≤ 0.5

Q: For GUUCCGUUGGCGUAGUGGUAACGCGUGUCCCUCCUAAGGAGAAGACUGCGGGUUCGAGUCCCGUACGGAUCG, which yeast fitness is on record?
A: 0.543

Q: For GUUCCGUUGGCGUAGUGGUAACGCGUCUCCGUCCUAAGGAGAAGACUGCGGGUUCGAGUCCCGUACGGAACG, which yeast fitness is on record?
A: 0.852

Q: With GUUCCGUUGGCGUAGUGGUAACGCGUCUCCUUCCUAAGGAGAAGACUGCGGGUUCGAGUCCCGUACGGAACG as the variant, how does the yeast fitness read?
A: 0.987

Q: With GUUCCGUUGGCGUAGUGGUAACGCGUGUCCCUCCUUAGCAGAAGACUGCGGGUUCGAGUCCCGUACGGCACG as the variant, how does the yeast fitness read?
A: ≤ 0.5

Q: For GUUCCGUUGGCGUAGUGGUAACGCGUCUCCCUCUUGAGGAGAAGACUGCGGGUUCGAGUCCCGUACGGAACG, which yeast fitness is on record?
A: 0.563

Q: With GUUCCGUUGGCGUAGUGGUAACGCGUCUCCGUCCUAAGGAGAAGACGGGGGGUUCGAGUCCCGUACGGAACG as the variant, how does the yeast fitness read?
A: 0.545

Q: Which yeast fitness does the source give for GUUCCGUUGGCGUAGUGGUAACGCGUCUACCUCCUAAGGAGAAGACUGCGGGUUCGAGUCCCGCACGGAACG here?
A: ≤ 0.5

Q: Which yeast fitness does the source give for GUUCCGUUGGCGUAGUGGUAACGCGUCUACCUCCUAAGGAGAAGACUGCGGGUUCGAGUCCCGUACGGCACG here?
A: 0.517

Q: With GUUCCGUUGGCGUAGUGGUAACGCGUCUCCAUCCUAAGGAGAAGACUGCGGGUUCGAGUCCCGUACGGAUCG as the variant, how does the yeast fitness read?
A: 0.639

Q: With GUUCCGUUGGCGUAGUGGUAACGCGUCUCUAUCCUCAGGAGAAGACUGCGGGUUCGAGUCCCGUACGGAACG as the variant, how does the yeast fitness read?
A: ≤ 0.5

Q: With GUUCCGUUGGCGUAGUGGUAACGCGUCUCCAUCCUAAGGAGAAGACUGCGGGUUCGAGUCCCGUGCGGAACG as the variant, how does the yeast fitness read?
A: ≤ 0.5

Q: For GUUCCGUUGGCGUAGUGGUAACGCGUCUCCUUCCUAAGGAGAAGACUGCGGGUUCGAGUACCGUACGGAACG, which yeast fitness is on record?
A: 0.584

Q: Which yeast fitness does the source give for GUUCCGUUGGCGUAGUGGUAACGCGUCUCCGUCCCAAGGAGACGACUGCGGGUUCGCAUCCCGUACGGAACG here?
A: ≤ 0.5

Q: Which yeast fitness does the source give for GUUCCGUUGGCGUAGUGGUAACGCGUCUUCCUCAUAAGGAGUAGACUGCGGGUUCGAGUCCCGUACGGAACG here?
A: ≤ 0.5

Q: Which yeast fitness does the source give for GUUCCGUUGGCGUAGUGGUAACGCGUCUUCCUCGUAAGGCGAAGACUGCGGGUUCGAGUCCCGUACGGAACG here?
A: 0.694

Q: For GUUCCGUUGGCGUAGUGGUAACGCGUCUCGCUCCUAAGGAGAAGACUGCGGGUUAGAGUCCCGUACGGAACG, which yeast fitness is on record?
A: ≤ 0.5

Q: For GUUCCGUUGGCGUAGUGGUAACGCGUCUGCCUCCUAUGGAGAAGACUGCGGGUUCGAGUCCCGUACGGAACG, which yeast fitness is on record?
A: ≤ 0.5

Q: For GUUCCGUUGGCGUAGUGGUAACGCGUCUCCCUUCUAAGGAGAAGUCUGCGGGUUCGAGUCCAGUACGGAACG, which yeast fitness is on record?
A: ≤ 0.5

Q: For GUUCCGUUGGCGUAGUGGUAACGCGUCUCGCUCCUAAGGAGAAGACUGGGGGUUCGAGUCCCGUUCGGAACG, which yeast fitness is on record?
A: ≤ 0.5

Q: With GUUCCGUUGGCGUAGUGGUAACGCGUCUACCUCCUAAGGAGCAGACUGCGGGUUCGAGUCCCGUACGGAUCG as the variant, how does the yeast fitness read?
A: ≤ 0.5

Q: Which yeast fitness does the source give for GUUCCGUUGGCGUAGUGGUAACGCGUCUCACUCCUAAGGAGAGGACUGCGGGUUCGUGUCCCGUACGGAACG here?
A: 0.529

Q: For GUUCCGUUGGCGUAGUGGUAACGCGUCUCACUCCUAAGGAGAAGACUGCGGGUUCGAGUCCCGUCCGGAACG, which yeast fitness is on record?
A: 0.609

Q: Which yeast fitness does the source give for GUUCCGUUGGCGUAGUGGUAACGCGUCUUCCUCCUAAGGAGACGACUGCGGGUUCGAGUCCCGUACGGUACG here?
A: 0.536
